Results as given in ChEMBL document CHEMBL5653631, “A Potent and Selective ULK1 Inhibitor Suppresses Autophagy and Sensitizes Cancer Cells to Nutrient Stress” (iScience, 2018).

Experiments:
[1] = molecular target: Myosin light chain kinase 2, skeletal/cardiac muscle (Homo sapiens) (UniProt Q9H1R3); assay: Inhibition of human recombinant skMLCK at 40 nM related to control ULK1
[2] = molecular target: 5'-AMP-activated protein kinase catalytic subunit alpha-2 (Homo sapiens) (UniProt P54646); assay: Inhibition of human recombinant AMPKa2 at 40 nM related to control ULK1
In short: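 Radiometric activity assays in a panel of 327 human recombinant kinases, each run in duplicate at one inhibitor concentration. Activity remaining is expressed as percent of vehicle control, and percent inhibition is calculated as 100% minus percent activity remaining.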

[3] = molecular target: T1, Testis-specific serine/threonine-protein kinase 2 (Homo sapiens) (UniProt Q96PF2); assay: Inhibition of human recombinant TSSK2 at 40 nM related to control ULK1
T1 sequence (whole entry): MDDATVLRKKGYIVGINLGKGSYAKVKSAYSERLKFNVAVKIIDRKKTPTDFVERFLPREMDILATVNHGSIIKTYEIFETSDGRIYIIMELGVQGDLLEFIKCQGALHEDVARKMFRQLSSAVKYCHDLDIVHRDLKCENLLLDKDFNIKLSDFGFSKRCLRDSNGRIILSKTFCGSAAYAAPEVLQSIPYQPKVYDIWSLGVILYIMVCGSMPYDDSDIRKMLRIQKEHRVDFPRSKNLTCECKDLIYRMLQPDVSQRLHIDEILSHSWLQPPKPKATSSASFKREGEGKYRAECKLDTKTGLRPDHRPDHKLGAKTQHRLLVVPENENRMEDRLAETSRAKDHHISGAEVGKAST

[4] = molecular target: Casein kinase I isoform gamma-3 (Homo sapiens) (UniProt Q9Y6M4); assay: Inhibition of human recombinant CK1g3 at 500 nM related to control ULK1
[5] = molecular target: T2, Serine/threonine-protein kinase TAO2 (Homo sapiens) (UniProt Q9UL54); assay: Inhibition of human recombinant TAO2 at 500 nM related to control ULK1
T2 sequence (whole entry): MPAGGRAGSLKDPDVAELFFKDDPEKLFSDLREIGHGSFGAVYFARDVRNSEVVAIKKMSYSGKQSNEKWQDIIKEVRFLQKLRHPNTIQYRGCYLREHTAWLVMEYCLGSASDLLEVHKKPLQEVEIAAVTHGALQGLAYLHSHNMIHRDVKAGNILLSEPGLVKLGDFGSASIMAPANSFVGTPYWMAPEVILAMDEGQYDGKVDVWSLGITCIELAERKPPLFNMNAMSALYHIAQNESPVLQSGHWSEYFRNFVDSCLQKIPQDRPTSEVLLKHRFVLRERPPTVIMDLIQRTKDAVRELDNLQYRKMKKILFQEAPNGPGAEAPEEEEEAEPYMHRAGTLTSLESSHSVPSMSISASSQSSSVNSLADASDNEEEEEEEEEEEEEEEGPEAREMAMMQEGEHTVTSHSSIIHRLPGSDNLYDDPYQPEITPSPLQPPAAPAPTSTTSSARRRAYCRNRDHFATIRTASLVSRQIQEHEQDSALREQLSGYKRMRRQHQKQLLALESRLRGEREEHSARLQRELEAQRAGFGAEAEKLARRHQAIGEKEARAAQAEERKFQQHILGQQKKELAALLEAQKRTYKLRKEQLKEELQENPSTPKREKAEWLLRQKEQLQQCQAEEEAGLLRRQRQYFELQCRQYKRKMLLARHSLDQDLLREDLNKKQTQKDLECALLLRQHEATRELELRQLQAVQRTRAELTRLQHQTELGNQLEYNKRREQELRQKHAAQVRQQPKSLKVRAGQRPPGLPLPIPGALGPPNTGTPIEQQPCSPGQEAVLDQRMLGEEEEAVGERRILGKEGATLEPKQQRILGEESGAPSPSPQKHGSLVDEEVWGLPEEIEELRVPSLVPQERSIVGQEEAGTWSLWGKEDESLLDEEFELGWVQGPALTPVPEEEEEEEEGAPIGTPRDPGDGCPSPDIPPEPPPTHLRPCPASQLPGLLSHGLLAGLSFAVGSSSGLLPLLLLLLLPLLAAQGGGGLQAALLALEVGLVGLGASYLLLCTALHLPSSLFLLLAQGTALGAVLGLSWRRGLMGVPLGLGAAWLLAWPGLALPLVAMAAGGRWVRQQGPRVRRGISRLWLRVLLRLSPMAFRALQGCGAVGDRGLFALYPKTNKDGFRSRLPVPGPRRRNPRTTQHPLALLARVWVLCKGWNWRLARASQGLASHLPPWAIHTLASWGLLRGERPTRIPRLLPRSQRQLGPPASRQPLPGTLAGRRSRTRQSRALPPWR

[6] = molecular target: T3, Serine/threonine-protein kinase Nek3 (Homo sapiens) (UniProt P51956); assay: Inhibition of human recombinant NEK3 at 500 nM in presence of ATP by radiometric assay relative to control
T3 sequence (whole entry): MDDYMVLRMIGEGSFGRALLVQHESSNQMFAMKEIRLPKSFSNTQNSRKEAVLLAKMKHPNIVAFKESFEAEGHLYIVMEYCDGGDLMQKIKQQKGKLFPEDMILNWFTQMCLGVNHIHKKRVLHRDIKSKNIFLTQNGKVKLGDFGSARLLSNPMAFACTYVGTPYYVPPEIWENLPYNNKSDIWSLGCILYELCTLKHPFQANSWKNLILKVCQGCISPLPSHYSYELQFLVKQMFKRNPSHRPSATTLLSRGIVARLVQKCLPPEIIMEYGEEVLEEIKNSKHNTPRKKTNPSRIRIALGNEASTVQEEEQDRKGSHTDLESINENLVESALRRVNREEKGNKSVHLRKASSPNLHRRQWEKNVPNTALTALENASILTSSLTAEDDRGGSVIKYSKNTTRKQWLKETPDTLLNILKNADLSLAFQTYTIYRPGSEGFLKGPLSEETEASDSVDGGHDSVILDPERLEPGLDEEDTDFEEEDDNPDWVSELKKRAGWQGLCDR

[7] = molecular target: T4, Calcium/calmodulin-dependent protein kinase type IV (Homo sapiens) (UniProt Q16566); assay: Inhibition of human recombinant CaMK4 at 15 nM related to control ULK1
T4 sequence (whole entry): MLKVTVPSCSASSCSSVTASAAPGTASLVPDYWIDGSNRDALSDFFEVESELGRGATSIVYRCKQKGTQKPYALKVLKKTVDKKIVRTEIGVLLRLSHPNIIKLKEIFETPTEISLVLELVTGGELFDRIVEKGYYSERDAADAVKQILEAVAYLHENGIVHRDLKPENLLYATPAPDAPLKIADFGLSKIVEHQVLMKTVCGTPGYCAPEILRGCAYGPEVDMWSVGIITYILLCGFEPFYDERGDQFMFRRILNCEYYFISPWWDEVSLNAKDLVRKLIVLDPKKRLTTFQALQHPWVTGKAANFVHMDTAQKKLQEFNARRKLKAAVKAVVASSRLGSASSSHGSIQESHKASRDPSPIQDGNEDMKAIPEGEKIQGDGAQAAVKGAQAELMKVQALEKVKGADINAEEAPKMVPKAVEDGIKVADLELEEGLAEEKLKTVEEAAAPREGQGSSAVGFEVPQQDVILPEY

Chain of Casein kinase I isoform gamma-3 (Homo sapiens) (Q9Y6M4 whole entry, looked up, canonical isoform): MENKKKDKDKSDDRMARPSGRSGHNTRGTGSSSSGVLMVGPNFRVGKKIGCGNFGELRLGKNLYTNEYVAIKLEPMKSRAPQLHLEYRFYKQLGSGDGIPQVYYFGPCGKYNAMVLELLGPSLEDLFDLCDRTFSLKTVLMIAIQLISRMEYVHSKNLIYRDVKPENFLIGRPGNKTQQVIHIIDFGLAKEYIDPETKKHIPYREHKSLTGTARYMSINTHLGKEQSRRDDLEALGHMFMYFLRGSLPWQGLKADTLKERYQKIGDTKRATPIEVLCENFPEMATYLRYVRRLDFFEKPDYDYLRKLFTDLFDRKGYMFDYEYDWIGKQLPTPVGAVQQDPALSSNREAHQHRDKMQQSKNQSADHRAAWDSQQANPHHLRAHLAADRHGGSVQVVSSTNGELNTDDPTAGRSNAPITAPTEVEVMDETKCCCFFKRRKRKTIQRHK
Chain of Myosin light chain kinase 2, skeletal/cardiac muscle (Homo sapiens) (Q9H1R3 whole entry): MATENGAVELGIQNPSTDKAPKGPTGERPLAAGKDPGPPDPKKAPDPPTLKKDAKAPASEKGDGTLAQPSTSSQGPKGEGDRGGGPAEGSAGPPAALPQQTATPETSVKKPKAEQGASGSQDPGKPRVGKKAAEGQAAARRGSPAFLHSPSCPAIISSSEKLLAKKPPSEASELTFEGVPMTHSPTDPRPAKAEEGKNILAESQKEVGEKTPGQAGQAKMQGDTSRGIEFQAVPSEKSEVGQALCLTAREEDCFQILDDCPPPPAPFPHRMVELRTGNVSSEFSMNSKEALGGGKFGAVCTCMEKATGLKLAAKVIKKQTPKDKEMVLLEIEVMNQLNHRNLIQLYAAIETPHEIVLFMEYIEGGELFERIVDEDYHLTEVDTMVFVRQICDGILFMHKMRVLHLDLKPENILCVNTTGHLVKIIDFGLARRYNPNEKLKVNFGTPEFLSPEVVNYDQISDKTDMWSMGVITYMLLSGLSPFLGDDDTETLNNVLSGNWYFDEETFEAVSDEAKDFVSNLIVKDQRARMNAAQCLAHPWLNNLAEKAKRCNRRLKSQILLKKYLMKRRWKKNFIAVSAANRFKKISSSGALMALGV
Chain of 5'-AMP-activated protein kinase catalytic subunit alpha-2 (Homo sapiens) (P54646 whole entry, looked up): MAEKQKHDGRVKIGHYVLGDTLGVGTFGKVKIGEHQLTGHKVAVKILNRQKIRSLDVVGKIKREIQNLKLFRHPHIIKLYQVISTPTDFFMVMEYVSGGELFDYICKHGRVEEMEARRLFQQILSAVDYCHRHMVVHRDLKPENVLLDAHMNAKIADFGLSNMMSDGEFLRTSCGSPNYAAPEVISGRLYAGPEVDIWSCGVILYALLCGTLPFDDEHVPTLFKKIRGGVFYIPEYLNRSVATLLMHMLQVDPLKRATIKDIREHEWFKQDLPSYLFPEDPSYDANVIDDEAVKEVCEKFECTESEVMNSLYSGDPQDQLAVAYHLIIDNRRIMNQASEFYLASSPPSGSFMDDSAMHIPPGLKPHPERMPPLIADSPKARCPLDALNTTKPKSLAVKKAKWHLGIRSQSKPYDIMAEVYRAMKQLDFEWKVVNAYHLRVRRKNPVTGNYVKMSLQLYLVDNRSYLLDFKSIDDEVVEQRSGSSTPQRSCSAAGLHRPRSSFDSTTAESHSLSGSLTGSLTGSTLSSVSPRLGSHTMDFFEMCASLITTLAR

Compound: O=C(N[C@@H](C1CC1)C(F)(F)F)c1cc(-c2cnn3cc(-c4ccc(F)cc4)cnc23)cs1
- fold change (FC) [1]: 0
- fold change (FC) [2]: 0.1
- fold change (FC) [3]: 0

Compound: CNC(=O)c1ccccc1Oc1nc(Nc2cc(OC)c(OC)c(OC)c2)ncc1Br
- fold change (FC) [4]: 0
- fold change (FC) [5]: 0
- inhibition [6]: 7%

Compound: CC(C)[C@H](NC(=O)c1cc(-c2cnn3cc(-c4ccc(OCCN5CCCCC5)cc4)cnc23)cs1)C(F)(F)F
- fold change (FC) [7]: 0
